Results published in ChEMBL document CHEMBL1156948, “Statistical molecular design of a focused salicylidene acylhydrazide library and multivariate QSAR of inhibition of type III secretion in the Gram-negative bacterium Yersinia” (Bioorg Med Chem, 2010).
Active and inactive are the calls of the source. How the calls were made is not given here.

Tested on: Escherichia coli
Test: Antibacterial activity against Escherichia coli DH5[alpha] at 50 uM after 23 hrs by broth dilution assay
Assay type: functional, organism-based
How it was run: (§1)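 Overnight LB culture of E. coli DH5α grown at 37 °C, diluted to OD600 0.1 in LB with 2.5 mM CaCl2; compound added from DMSO stock to final 50 or 100 µM. Incubated at 37 °C with absorbance at 595 nm followed over 23 h.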

Compound | Activity
COc1cccc(C(=O)N/N=C/c2cc(OC)cc(OC)c2O)c1 | inactive
COc1ccc(Br)c(/C=N/NC(=O)CC#N)c1O | inactive
COc1cc(/C=N/NC(=O)c2cccc(C(F)(F)F)c2)c(O)c(OC)c1 | inactive
O=C(N/N=C/c1cccc(F)c1O)c1cccc(C(F)(F)F)c1 | inactive
COc1ccc(Br)c(C(=O)N/N=C/c2cc(C(C)(C)C)ccc2O)c1 | inactive
COc1ccc(/C=N/NC(=O)c2sc3ccccc3c2Cl)c(O)c1 | inactive
COc1cccc(/C=N/NC(=O)c2ccccc2[N+](=O)[O-])c1O | inactive
O=C(CC12CC3CC(CC(C3)C1)C2)N/N=C/c1ccc(Cl)cc1O | inactive
O=C(N/N=C/c1ccc(O)c(O)c1O)c1ccccc1[N+](=O)[O-] | inactive

Tested on: Yersinia pseudotuberculosis
Test: Antibacterial activity against Yersinia pseudotuberculosis expressing pIB102 at 50 uM after 23 hrs by broth dilution assay
Assay type: functional, organism-based
How it was run: (§2)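 Wild-type pIB102 grown overnight in LB at room temperature, diluted to OD600 = 0.1 in LB with 2.5 mM CaCl2. Compound added from DMSO stock to final 50 and 100 µM. Incubated at 37 °C with absorbance at 595 nm read over 23 h.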

Compound | Activity
COc1cccc(C(=O)N/N=C/c2cc(OC)cc(OC)c2O)c1 | inactive
COc1ccc(Br)c(/C=N/NC(=O)CC#N)c1O | inactive
COc1cc(/C=N/NC(=O)c2cccc(C(F)(F)F)c2)c(O)c(OC)c1 | inactive
O=C(N/N=C/c1cccc(F)c1O)c1cccc(C(F)(F)F)c1 | inactive
COc1ccc(Br)c(C(=O)N/N=C/c2cc(C(C)(C)C)ccc2O)c1 | inactive
COc1ccc(/C=N/NC(=O)c2sc3ccccc3c2Cl)c(O)c1 | inactive
COc1cccc(/C=N/NC(=O)c2ccccc2[N+](=O)[O-])c1O | inactive
O=C(CC12CC3CC(CC(C3)C1)C2)N/N=C/c1ccc(Cl)cc1O | inactive
O=C(N/N=C/c1ccc(O)c(O)c1O)c1ccccc1[N+](=O)[O-] | inactive

Tested on: Escherichia coli
Test: Antibacterial activity against Escherichia coli DH5[alpha] at 100 uM after 23 hrs by broth dilution assay
Assay type: functional, organism-based
How it was run: as §1

Compound | Activity
COc1cccc(C(=O)N/N=C/c2cc(OC)cc(OC)c2O)c1 | inactive
COc1ccc(Br)c(/C=N/NC(=O)CC#N)c1O | inactive
COc1cc(/C=N/NC(=O)c2cccc(C(F)(F)F)c2)c(O)c(OC)c1 | inactive
O=C(N/N=C/c1cccc(F)c1O)c1cccc(C(F)(F)F)c1 | inactive
COc1ccc(Br)c(C(=O)N/N=C/c2cc(C(C)(C)C)ccc2O)c1 | inactive
COc1ccc(/C=N/NC(=O)c2sc3ccccc3c2Cl)c(O)c1 | inactive
COc1cccc(/C=N/NC(=O)c2ccccc2[N+](=O)[O-])c1O | inactive
O=C(CC12CC3CC(CC(C3)C1)C2)N/N=C/c1ccc(Cl)cc1O | inactive
O=C(N/N=C/c1ccc(O)c(O)c1O)c1ccccc1[N+](=O)[O-] | inactive

Tested on: Yersinia pseudotuberculosis YPIII
Test: Inhibition of T3S in Yersinia pseudotuberculosis YPIII expressing yopE-luxAB at 1.56 uM after 3 hrs by luciferase reporter gene assay
How it was run: (§3)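 Strain YPIII pIB102 (yopE-luxAB) grown overnight at room temperature in BHI with 5 mM EGTA and 20 mM MgCl2 (calcium depletion), adjusted to OD600 0.088–0.095. Compound added from DMSO at 1.56–200 µM final (eight concentrations). Shaken 1 h at room temperature, then 2 h at 37 °C. Decanal added and light emission read immediately. Triplicates, repeated at least three times.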

Compound | inhibition [%]
COc1cccc(C(=O)N/N=C/c2cc(OC)cc(OC)c2O)c1 | -7
COc1ccc(Br)c(/C=N/NC(=O)CC#N)c1O | -9
COc1cc(/C=N/NC(=O)c2cccc(C(F)(F)F)c2)c(O)c(OC)c1 | -10
O=C(N/N=C/c1cccc(F)c1O)c1cccc(C(F)(F)F)c1 | -10
COc1ccc(Br)c(C(=O)N/N=C/c2cc(C(C)(C)C)ccc2O)c1 | 3
COc1ccc(/C=N/NC(=O)c2sc3ccccc3c2Cl)c(O)c1 | -2
COc1cccc(/C=N/NC(=O)c2ccccc2[N+](=O)[O-])c1O | -5
O=C(CC12CC3CC(CC(C3)C1)C2)N/N=C/c1ccc(Cl)cc1O | 0
O=C(N/N=C/c1ccc(O)c(O)c1O)c1ccccc1[N+](=O)[O-] | -8

Tested on: Yersinia pseudotuberculosis YPIII
Test: Inhibition of T3S in Yersinia pseudotuberculosis YPIII expressing yopE-luxAB at 100 uM after 3 hrs by luciferase reporter gene assay
How it was run: as §3

Compound | inhibition [%]
COc1cccc(C(=O)N/N=C/c2cc(OC)cc(OC)c2O)c1 | 63
COc1ccc(Br)c(/C=N/NC(=O)CC#N)c1O | 57
COc1cc(/C=N/NC(=O)c2cccc(C(F)(F)F)c2)c(O)c(OC)c1 | 74
O=C(N/N=C/c1cccc(F)c1O)c1cccc(C(F)(F)F)c1 | 48
COc1ccc(Br)c(C(=O)N/N=C/c2cc(C(C)(C)C)ccc2O)c1 | 22
COc1ccc(/C=N/NC(=O)c2sc3ccccc3c2Cl)c(O)c1 | 35
COc1cccc(/C=N/NC(=O)c2ccccc2[N+](=O)[O-])c1O | 68
O=C(CC12CC3CC(CC(C3)C1)C2)N/N=C/c1ccc(Cl)cc1O | 26
O=C(N/N=C/c1ccc(O)c(O)c1O)c1ccccc1[N+](=O)[O-] | 74

Tested on: Yersinia pseudotuberculosis YPIII
Test: Inhibition of T3S in Yersinia pseudotuberculosis YPIII expressing yopE-luxAB at 6.25 uM after 3 hrs by luciferase reporter gene assay
How it was run: as §3

Compound | inhibition [%]
COc1cccc(C(=O)N/N=C/c2cc(OC)cc(OC)c2O)c1 | 9
COc1ccc(Br)c(/C=N/NC(=O)CC#N)c1O | 17
COc1cc(/C=N/NC(=O)c2cccc(C(F)(F)F)c2)c(O)c(OC)c1 | 21
O=C(N/N=C/c1cccc(F)c1O)c1cccc(C(F)(F)F)c1 | 5
COc1ccc(Br)c(C(=O)N/N=C/c2cc(C(C)(C)C)ccc2O)c1 | 6
COc1ccc(/C=N/NC(=O)c2sc3ccccc3c2Cl)c(O)c1 | 10
COc1cccc(/C=N/NC(=O)c2ccccc2[N+](=O)[O-])c1O | 14
O=C(CC12CC3CC(CC(C3)C1)C2)N/N=C/c1ccc(Cl)cc1O | 18
O=C(N/N=C/c1ccc(O)c(O)c1O)c1ccccc1[N+](=O)[O-] | 16

Tested on: Yersinia pseudotuberculosis
Test: Antibacterial activity against Yersinia pseudotuberculosis expressing pIB102 at 100 uM after 23 hrs by broth dilution assay
Assay type: functional, organism-based
How it was run: as §2

Compound | Activity
COc1cccc(C(=O)N/N=C/c2cc(OC)cc(OC)c2O)c1 | inactive
COc1ccc(Br)c(/C=N/NC(=O)CC#N)c1O | inactive
COc1cc(/C=N/NC(=O)c2cccc(C(F)(F)F)c2)c(O)c(OC)c1 | inactive
O=C(N/N=C/c1cccc(F)c1O)c1cccc(C(F)(F)F)c1 | inactive
COc1ccc(Br)c(C(=O)N/N=C/c2cc(C(C)(C)C)ccc2O)c1 | inactive
COc1ccc(/C=N/NC(=O)c2sc3ccccc3c2Cl)c(O)c1 | inactive
COc1cccc(/C=N/NC(=O)c2ccccc2[N+](=O)[O-])c1O | inactive
O=C(CC12CC3CC(CC(C3)C1)C2)N/N=C/c1ccc(Cl)cc1O | inactive
O=C(N/N=C/c1ccc(O)c(O)c1O)c1ccccc1[N+](=O)[O-] | inactive

Tested on: Yersinia pseudotuberculosis YPIII
Test: Inhibition of T3S in Yersinia pseudotuberculosis YPIII expressing yopE-luxAB at 25 uM after 3 hrs by luciferase reporter gene assay
How it was run: as §3

Compound | inhibition [%]
COc1cccc(C(=O)N/N=C/c2cc(OC)cc(OC)c2O)c1 | 20
COc1ccc(Br)c(/C=N/NC(=O)CC#N)c1O | 20
COc1cc(/C=N/NC(=O)c2cccc(C(F)(F)F)c2)c(O)c(OC)c1 | 39
O=C(N/N=C/c1cccc(F)c1O)c1cccc(C(F)(F)F)c1 | 30
COc1ccc(Br)c(C(=O)N/N=C/c2cc(C(C)(C)C)ccc2O)c1 | 18
COc1ccc(/C=N/NC(=O)c2sc3ccccc3c2Cl)c(O)c1 | 15
COc1cccc(/C=N/NC(=O)c2ccccc2[N+](=O)[O-])c1O | 19
O=C(CC12CC3CC(CC(C3)C1)C2)N/N=C/c1ccc(Cl)cc1O | 25
O=C(N/N=C/c1ccc(O)c(O)c1O)c1ccccc1[N+](=O)[O-] | 22

Tested on: Yersinia pseudotuberculosis YPIII
Test: Inhibition of T3S in Yersinia pseudotuberculosis YPIII expressing yopE-luxAB at 200 uM after 3 hrs by luciferase reporter gene assay
How it was run: as §3

Compound | inhibition [%]
COc1cccc(C(=O)N/N=C/c2cc(OC)cc(OC)c2O)c1 | 76
COc1ccc(Br)c(/C=N/NC(=O)CC#N)c1O | 59
COc1cc(/C=N/NC(=O)c2cccc(C(F)(F)F)c2)c(O)c(OC)c1 | 75
O=C(N/N=C/c1cccc(F)c1O)c1cccc(C(F)(F)F)c1 | 65
COc1ccc(Br)c(C(=O)N/N=C/c2cc(C(C)(C)C)ccc2O)c1 | 20
COc1ccc(/C=N/NC(=O)c2sc3ccccc3c2Cl)c(O)c1 | 50
COc1cccc(/C=N/NC(=O)c2ccccc2[N+](=O)[O-])c1O | 94
O=C(CC12CC3CC(CC(C3)C1)C2)N/N=C/c1ccc(Cl)cc1O | 29
O=C(N/N=C/c1ccc(O)c(O)c1O)c1ccccc1[N+](=O)[O-] | 96

Tested on: Yersinia pseudotuberculosis YPIII
Test: Inhibition of T3S in Yersinia pseudotuberculosis YPIII expressing yopE-luxAB at 50 uM after 3 hrs by luciferase reporter gene assay
How it was run: as §3

Compound | inhibition [%]
COc1cccc(C(=O)N/N=C/c2cc(OC)cc(OC)c2O)c1 | 43
COc1ccc(Br)c(/C=N/NC(=O)CC#N)c1O | 25
COc1cc(/C=N/NC(=O)c2cccc(C(F)(F)F)c2)c(O)c(OC)c1 | 66
O=C(N/N=C/c1cccc(F)c1O)c1cccc(C(F)(F)F)c1 | 32
COc1ccc(Br)c(C(=O)N/N=C/c2cc(C(C)(C)C)ccc2O)c1 | 33
COc1ccc(/C=N/NC(=O)c2sc3ccccc3c2Cl)c(O)c1 | 27
COc1cccc(/C=N/NC(=O)c2ccccc2[N+](=O)[O-])c1O | 32
O=C(CC12CC3CC(CC(C3)C1)C2)N/N=C/c1ccc(Cl)cc1O | 32
O=C(N/N=C/c1ccc(O)c(O)c1O)c1ccccc1[N+](=O)[O-] | 36

Tested on: Yersinia pseudotuberculosis YPIII
Test: Inhibition of T3S in Yersinia pseudotuberculosis YPIII expressing yopE-luxAB at 3.13 uM after 3 hrs by luciferase reporter gene assay
How it was run: as §3

Compound | inhibition [%]
COc1cccc(C(=O)N/N=C/c2cc(OC)cc(OC)c2O)c1 | 4
COc1ccc(Br)c(/C=N/NC(=O)CC#N)c1O | 12
COc1cc(/C=N/NC(=O)c2cccc(C(F)(F)F)c2)c(O)c(OC)c1 | 10
O=C(N/N=C/c1cccc(F)c1O)c1cccc(C(F)(F)F)c1 | 3
COc1ccc(Br)c(C(=O)N/N=C/c2cc(C(C)(C)C)ccc2O)c1 | 0
COc1ccc(/C=N/NC(=O)c2sc3ccccc3c2Cl)c(O)c1 | -2
COc1cccc(/C=N/NC(=O)c2ccccc2[N+](=O)[O-])c1O | 19
O=C(CC12CC3CC(CC(C3)C1)C2)N/N=C/c1ccc(Cl)cc1O | 7
O=C(N/N=C/c1ccc(O)c(O)c1O)c1ccccc1[N+](=O)[O-] | 5

Tested on: Yersinia pseudotuberculosis YPIII
Test: Inhibition of T3S in Yersinia pseudotuberculosis YPIII expressing yopE-luxAB at 12.5 uM after 3 hrs by luciferase reporter gene assay
How it was run: as §3

Compound | inhibition [%]
COc1cccc(C(=O)N/N=C/c2cc(OC)cc(OC)c2O)c1 | 13
COc1ccc(Br)c(/C=N/NC(=O)CC#N)c1O | 18
COc1cc(/C=N/NC(=O)c2cccc(C(F)(F)F)c2)c(O)c(OC)c1 | 24
O=C(N/N=C/c1cccc(F)c1O)c1cccc(C(F)(F)F)c1 | 14
COc1ccc(Br)c(C(=O)N/N=C/c2cc(C(C)(C)C)ccc2O)c1 | 26
COc1ccc(/C=N/NC(=O)c2sc3ccccc3c2Cl)c(O)c1 | 12
COc1cccc(/C=N/NC(=O)c2ccccc2[N+](=O)[O-])c1O | 12
O=C(CC12CC3CC(CC(C3)C1)C2)N/N=C/c1ccc(Cl)cc1O | 19
O=C(N/N=C/c1ccc(O)c(O)c1O)c1ccccc1[N+](=O)[O-] | 20
